Compound activity: PubChem, The Scripps Research Institute Molecular Screening Center
An excerpt weighted towards active compounds, which were near 1.9% of everything screened.
TDP2 inh: blocks human TDP2 phosphodiesterase activity. inhibition, % at 12.8 µM. recombinant TDP2, T5PNP hydrolysis, p-nitrophenol absorbance 415 nm. O95551. actives 0.34% (n = 370,000). AID 720702;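 active = inhibition above the mean of all tested compounds plus 3 SD, set per campaign, cut at about 25% in these data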;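 also: 0% = DMSO with enzyme and 100% = buffer with substrate but no TDP2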
Target sequence (O95551 whole entry, looked up): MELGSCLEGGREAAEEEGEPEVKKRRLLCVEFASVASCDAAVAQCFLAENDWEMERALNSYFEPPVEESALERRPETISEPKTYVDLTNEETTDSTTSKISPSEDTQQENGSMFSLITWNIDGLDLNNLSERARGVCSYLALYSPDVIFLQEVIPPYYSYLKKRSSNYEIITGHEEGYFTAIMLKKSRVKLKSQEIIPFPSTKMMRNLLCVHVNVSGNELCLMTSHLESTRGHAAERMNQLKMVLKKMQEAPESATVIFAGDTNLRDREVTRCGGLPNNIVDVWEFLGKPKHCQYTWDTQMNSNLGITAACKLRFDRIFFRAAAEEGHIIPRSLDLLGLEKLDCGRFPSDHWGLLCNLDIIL
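System – recombinant human TDP2 · Quantity – TDP2 enzyme at 120 nM final · Doses – single concentration, 12.8 µM nominal, with 1% DMSO · Incubation – 2 h at 37 °C · Measured by – epi absorbance of p-nitrophenol freed from T5PNP by hydrolysis · Read-out – % inhibition relative to enzyme-containing and enzyme-free wells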
DDE Tn7 FP inh: disrupts Tn7 cyclic peptide binding to fibrin D-Dimer-E complex. P02675. FP displacement of FITC-Tn7 peptide from fibrin DD(E); 0% = median of compound wells per plate. inhibition, % at 8.3 µM. actives 0.13% (n = 370,000);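 active = inhibition above the mean of compounds falling within the control limits plus 3 SD of them, cut at about 14% in these data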;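 also: 0% = plate median of compound wells and 100% = 10 µM Aha-Tn7 peptide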
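Assay system: Human fibrin DD(E) protein | Medium: Tris buffer with calcium and detergent, pH 7.8 | Reagent: 0.1 µM fluorescent Tn7 | Compound dosing: Single point at 8.3 µM | Times: 10 min preincubation, 3 h with tracer, room temperature | Detection: Fluorescence polarization of the labelled Tn7 tracer | Controls: Aha-Tn7 high control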
MBD2 DNA inh: inhibitors of human MBD2 binding to methylated oligonucleotide. actives 0.31% (n = 370,000). inhibition, % at 4.4 µM. TR-FRET. Q9UBB5; in the data active = inhibition above about 13%
UHRF1 binding: UHRF1 methyl-DNA binding inhibition. Q96T88. UHRF1 binding to methylated oligo, TR-FRET. inhibition, % at 4.4 µM. actives 0.75% (n = 370,000). AID 687016; in the data active = inhibition above about 21%;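 also: UHRF1 SRA domain binding a hemimethylated CpG hairpin DNA probe; 0% = median of test compound wells and 100% = reference inhibitor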
Tn6 DDE FP: inhibitors of Tn6 peptide binding to human fibrin DD(E) | actives 0.21% (n = 370,000) | Fibrin DD(E) TRITC-Tn6 fluorescence polarization displacement | inhibition, % at 8.3 µM;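 active = inhibition above a per-campaign cutoff: mean of compounds within control limits plus 3 SD, cut at about 15% in these data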;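 also: 0% = median of all compound wells on the plate and 100% = blocking peptide control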
LEDGF integ inh: blocks HIV-1 LEDGF/p75-dependent DNA integration; inhibition, % at 3.7 µM; AID 743269; TR-FRET IN-LEDGF/p75 DNA integration, Eu/Cy5; actives 0.64% (n = 370,000);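 active = inhibition above the screen-wide mean plus 3 SD, cut at about 13% in these data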;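 also: signal is the Cy5 over europium emission ratio at 671 and 618 nm; 0% = plate median of compound wells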
The depositor's hits bear a star; + = active, no number.

SMILES | TDP2 inh | DDE Tn7 FP inh | MBD2 DNA inh | UHRF1 binding | Tn6 DDE FP | LEDGF integ inh
CCCCOc1ccc(S(=O)(=O)n2c(C)nc3ccccc32)cc1 | 2 | 2 | 0 | 43* | 8 | -3
Cc1cc(C)c2c(c1)NC(C(=O)O)C1CC=CC21 (centres undefined) | 7 | 5 | 16* | 39* | 4 | 31*
CCC(NC(=O)CCCN1C(=O)COc2ccc(C)cc21)c1ccccc1 (centres undefined) | 1 | -1 | -8 | -1 | 3 | 0
Cc1[nH]c2ccccc2c1C(=O)c1c(N)[nH]c(C(=O)c2ccccc2)c1-c1ccc(Cl)cc1 | 0 | 5 | 4 | -3 | 0 | -1
O=C1/C(=C/c2cccs2)CCC/C1=C\c1cccs1 | 5 | -2 | 1 | 9 | 1 | 20*
COc1cc(/C=N/NC(=O)c2cc(C)oc2C)ccc1OCc1ccccc1 | 3 | 5 | -2 | -2 | -2 | 84*
CN1CCN(CCCNc2nc3ccccc3c3nc(-c4ccccc4)nn23)CC1 | 1 | 0 | 3 | 6 | 2 | -3
COc1ccc(N2Cc3ccccc3/C2=N\C(=O)Nc2ccccc2)cc1 | -9 | -6 | 2 | 22* | 11 | 3
Cc1cccc(NC(=O)c2ccc(S(=O)(=O)NCc3ccco3)cc2)n1 | 0 | 2 | 3 | 30* | -1 | -1
COC(=O)C1=C(C)N(C2CCCCC2)C(=O)/C1=C\c1cccs1 | 7 | -2 | -4 | 53* | 3 | -1
O=C(Nc1ccc(OC(F)F)cc1)c1ncc(Cl)c(Cl)c1Cl | -3 | 3 | 13 | 24* | 1 | -5
O=C(OCn1nnc2ccccc2c1=O)c1ccc(F)c(S(=O)(=O)N2CCOCC2)c1 | 6 | 0 | 2 | 73* | 8 | 2
C/C(=N\NC(=O)Cc1cccs1)c1ccco1 | 3 | -3 | -7 | -1 | 6 | 1
O=C(O)CCCCCNC(=O)/C=C/c1ccco1 | 8 | 3 | 4 | -1 | 9 | -2
CCOP(=O)(OCC)c1nc(-c2cccc3ccccc23)oc1NCc1ccc(OC)cc1 | -20 | -4 | 9 | 24* | -5 | 6
N#C/C(=C\c1ccncc1)c1nc2ccccc2c(=O)[nH]1 | 2 | 1 | -1 | 44* | 7 | 1
CC(C)[C@H](NC(=O)c1ccc(Cl)cc1Cl)C(=O)N1CCC[C@H]1C(=O)NCc1ccccc1 | 2 | 3 | 0 | 0 | 2 | 2
O=C(Nc1ccc2cn[nH]c2c1)c1c(Cl)cccc1Cl | -6 | -6 | 7 | 22* | 2 | 1
CCCOc1cccc(C(=O)NCCCNC(=O)c2ccccn2)c1 | 6 | -1 | 0 | 48* | 5 | 1
O=C(OCn1nnc2ccccc2c1=O)c1cccc(S(=O)(=O)N2CCOCC2)c1 | 4 | -1 | 1 | 0 | -4 | 2
C=CCN=C1NC(c2ccccc2)C(C(=O)OC)=C(C)N1Cc1ccccc1C(F)(F)F (centres undefined) | -6 | -7 | 12 | 6 | -7 | -3
COc1ccc(NC(=O)CSc2nnc(-c3ccco3)n2N)cc1Cl | 18 | 1 | -1 | 22* | -3 | -1
COc1ccc(/C=C/c2nc(-c3ccccc3O)n[nH]2)cc1 | -4 | -3 | 4 | 66* | -6 | -4
CC1C(c2ccccc2)C(C#N)(C#N)C2(C#N)C(=O)NC1(N)C2C (centres undefined) | 7 | -4 | 6 | 23* | -8 | -2
COCc1cc(N2CCNC[C@H]2C)ccc1N1CCS(=O)(=O)CC1 | 2 | -3 | 0 | 3 | 8 | 0
SMILES | TDP2 inh | DDE Tn7 FP inh | MBD2 DNA inh | UHRF1 binding | Tn6 DDE FP | LEDGF integ inh
N#CCN1C(=O)NC2(CCCc3sccc32)C1=O (centres undefined) | 20 | -5 | 3 | 94* | -1 | 0
COC(=O)[C@]12C[C@H](CC(=O)N3CCOCC3)C(=O)N(CCc3ccc(OC)c(OC)c3)C1=C[C@H](C(C)(C)C)O[C@@H]2C | 6 | 3 | 0 | -2 | 0 | -1
COc1cccc2c1C(=O)c1c(O)c3c(c(O)c1C2=O)C[C@@](O)(C(=O)CO)C[C@@H]3O[C@H]1C[C@H](N)[C@H](O)[C@H](C)O1 | 6 | 19* | 110* | 94* | + | 13
C/C(=N\Nc1nc2ccccc2[nH]1)c1ccc(N2CCOCC2)cc1 | 6 | -5 | 3 | 33* | -8 | 0
COC(=O)C[C@@H]1CC[C@H]2[C@@H](COc3ccc(NC(=O)Nc4ccccc4)cc3C(=O)N2C)O1 | -2 | 4 | -1 | -2 | 0 | 2
CCc1cccc(OCC(=O)Nc2ccc(S(=O)(=O)Nc3ccccn3)cc2)c1 | 3 | 13 | -2 | 79* | 5 | 3
Cc1c(NS(=O)(=O)c2ccc(F)cc2)c(=O)n(-c2ccccc2)n1C | -5 | -2 | -2 | 25* | 0 | 2
Fc1ccc(CSc2nnc(CN3CCOCC3)n2-c2ccccc2)c(Cl)c1 | 3 | 5 | -1 | 43* | 3 | 0
COC(=O)c1cc(S(=O)(=O)N2CCN(C(C)=O)CC2)cn1C | -12 | -9 | 0 | 0 | 0 | 3
O=c1c2c([N+](=O)[O-])cc([N+](=O)[O-])cc2sn1Cc1ccccc1 | 9 | -3 | -3 | -3 | -3 | -4
COc1ccccc1-c1c(C)nn2c(N3CCN(c4ccccc4OC)CC3)cc(C)nc12 | 7 | -2 | 1 | 26* | 2 | -3
COc1cccc(C2/C(=C(/O)c3ccccc3)C(=O)C(=O)N2Cc2ccco2)c1 (centres undefined) | -10 | -2 | -3 | 0 | 0 | -7
Cc1ccc(CNC(=O)[C@@H](Cc2ccccc2)NC(=O)[C@H]2O[C@@H](n3ccc(N)nc3=O)[C@H](O)[C@@H]2O)o1 | 2 | -1 | -4 | -2 | 1 | 1
Cn1ccc2ccc(-c3ccc4c(c3)[C@]3(CCC[C@@H](OCc5ccccc5)[C@@H]3NC(=O)CCc3ccccc3)C(=O)N4Cc3ccccc3)cc21 | 10 | -2 | -2 | -1 | 10 | -2
O=C(Nc1ccccc1N1CCCC1)c1cc(Cl)ccc1Cl | 10 | 0 | -2 | -1 | 5 | -2
CCOC(=O)[C@@]12CCCC3=C1N(CCC3)C(=O)[C@H]2CC(=O)N1CCN(C(=O)c2ccco2)CC1 | -9 | 3 | -8 | -1 | -1 | 6
COCCNc1oc(/C=C/c2cccs2)nc1S(=O)(=O)c1ccccc1 | 4 | -2 | 1 | 53* | 6 | -4
CN1CCN(S(=O)(=O)c2cccc(C(=O)N3CCN(c4ccccc4)CC3)c2)CC1 | 0 | 0 | 4 | 49* | -2 | -2
COc1ccc(N2C(=O)CC(N(Cc3ccco3)C(=O)CCC(=O)O)C2=O)cc1 (centres undefined) | -6 | 0 | -4 | -2 | -5 | -3
CN1CCN(CC(=O)n2c3c(c4ccccc42)CCCC3)CC1 | 29* | -6 | 3 | 7 | -1 | -4
